Rows were chosen to be rich in hits. Some 2.2% of all compounds tested hit in one or more screens of this group.
CDK5 inh: inhibitors of human CDK5/p35 kinase. Q00535+Q15078. Recombinant CDK5/p35, ADP-Glo luminescence, 60 min. inhibition, % at 10 µM. hit rate 0.01% among 330,000. AID 488839;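 active means highest replicate inhibition of at least 50% and at least 75% of replicates reaching 50%; inconclusive means only one of the two criteria met; inactive means both criteria failed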;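 further: plate controls were DMSO neutral control for no effect and GW8510 at 10 µM for full effect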
CAL PDZ FP-1: blocks peptide binding to the human CAL PDZ domain; hit rate 0.92% among 300,000; Q9HD26; purified CAL PDZ, TMR-peptide fluorescence polarization, 1 h; inhibition, % at 24.9 µM; AID 602252;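 active means mean inhibition of at least 30% with at least half of replicates also reaching 30%; inconclusive means no clear call, values can overlap the other calls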;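 further: 0% = DMSO neutral control and 100% = excess unlabeled competitor peptide PRC23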
dFosB act-1: activators of mouse delta FosB homodimer. P13346. purified delta FosB, TAMRA-CDK5 oligo fluorescence polarization; percent of positive-control signal above neutral wells. activation, % at 25 µM. hit rate 0.99% among 340,000;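 active means mean activation above about 17%, with every replicate also reaching it, limit read from the data, passing the limit was not always enough; inconclusive means only one of the two conditions met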
Target sequence (P13346 whole entry, looked up): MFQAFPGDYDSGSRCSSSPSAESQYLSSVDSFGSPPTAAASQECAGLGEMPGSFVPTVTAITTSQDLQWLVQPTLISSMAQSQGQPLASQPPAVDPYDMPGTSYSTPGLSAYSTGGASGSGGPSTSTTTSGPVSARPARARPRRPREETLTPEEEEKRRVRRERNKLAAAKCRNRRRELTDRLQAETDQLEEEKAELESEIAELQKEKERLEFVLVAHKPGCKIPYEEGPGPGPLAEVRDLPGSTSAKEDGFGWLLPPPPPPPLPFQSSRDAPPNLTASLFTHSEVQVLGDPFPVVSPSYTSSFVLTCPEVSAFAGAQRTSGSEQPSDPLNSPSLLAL
Rtt109 Vps75: inhibitors of Candida albicans Rtt109/Vps75 histone acetyltransferase | Q5AAJ8 | purified Rtt109/Vps75, ThioGlo CoA-SH fluorescence, 4 h | AID 540336 | hit rate 0.16% among 330,000 | inhibition, % at 34.9 µM;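 active means inhibition of at least 50% in every replicate; inconclusive means best replicate reaches 50% inhibition but some replicates fall short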
Target sequence (Q5AAJ8 whole entry, looked up): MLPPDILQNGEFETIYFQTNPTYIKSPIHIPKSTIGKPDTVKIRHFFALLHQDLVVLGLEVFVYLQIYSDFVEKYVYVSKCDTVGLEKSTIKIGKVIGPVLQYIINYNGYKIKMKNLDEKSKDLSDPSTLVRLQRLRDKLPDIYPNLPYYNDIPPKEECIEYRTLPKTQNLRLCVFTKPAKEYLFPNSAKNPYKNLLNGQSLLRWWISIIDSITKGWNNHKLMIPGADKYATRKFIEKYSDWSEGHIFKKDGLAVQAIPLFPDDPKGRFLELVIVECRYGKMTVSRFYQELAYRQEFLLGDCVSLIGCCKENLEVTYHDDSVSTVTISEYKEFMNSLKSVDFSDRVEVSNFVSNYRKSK
CAL PDZ FP-2: human CAL PDZ-peptide interaction inhibition; Q9HD26; purified CAL PDZ, TMR-peptide fluorescence polarization, 1 h; inhibition, % at 20 µM; hit rate 0.02% among 330,000; AID 504414;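 active means highest replicate inhibition of at least 40%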;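 further: plate controls were DMSO neutral control wells for no effect and unlabeled competitor peptide control wells for full effect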
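Test system: tagged CAL PDZ domain / Buffer or medium: sodium phosphate/NaCl buffer pH 7.4 with TCEP, IgG, Thesit / Reagent: TMR-labelled reporter peptide T*-PRC34 bound in PDZ groove / Compound dosing: single point, 20 µM / Schedule: 1 h incubation at room temperature before polarization reading / Technique: fluorescence polarization (mP) / Benchmarks: unlabelled peptide, DMSO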
Dyrk1A ADPGlo: blocks rat Dyrk1A kinase activity | Q63470 | ADP-Glo luminescence, NFATc1 peptide | inhibition, % at 12.5 µM | hit rate 0.43% among 310,000; in the data active means inhibition above about 50%;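 further: plate controls were vehicle with enzyme for no effect and no enzyme for full effect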
dFosB act-2: activators of mouse delta FosB homodimer DNA binding | shares compounds with dFosB act-1 | purified delta FosB, TAMRA-CDK5 oligo fluorescence polarization; normalised: neutral wells 0, positive control 100 | activation, % at 24.9 µM | 2,400 tested, under 10 active;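 active means highest replicate activation at or above 34% and every replicate reaching that threshold; inconclusive means meets only one of the two criteria; inactive means meets neither criterion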;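 further: higher polarization means more probe DNA bound by delta FosB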
Active calls of the source: *; u = inconclusive; x = no result given.

SMILES | CDK5 inh | CAL PDZ FP-1 | dFosB act-1 | Rtt109 Vps75 | CAL PDZ FP-2 | Dyrk1A ADPGlo | dFosB act-2
O=S(c1ccccc1O)S(=O)c1ccccc1O (stereo not given) | -0.6 | -0.4 | -12.4 | -21.0 | -1.1 | 2.1 | x
CCOC(=O)c1c(CNCCN(CC)CC)n(C)c2cc(Br)c(OC)cc12 | 0.3 | -7.0 | 23.9* | 65.4* | -3.1 | 1.0 | u
COc1cc(NC(=O)c2ccccc2)ccc1NC(=O)c1cc2ccccc2o1 | 0.0 | 1.2 | -15.1 | -1.9 | -1.2 | -1.2 | x
N#C/C(=C\c1ccc[nH]1)C(=O)Nc1ccccc1Cl | 0.0 | -1.6 | 65.7* | -17.8 | -0.4 | -1.4 | 2.8
OC(CNCCc1ccccc1)COc1ccc(OCC(O)CNCCc2ccccc2)cc1 (stereo not given) | 0.5 | -2.6 | 19.2* | 14.5 | 0.2 | x | -3.8
CC(C)(C)n1nnnc1C(c1cccnc1)N1CCN(c2cccc(C(F)(F)F)c2)CC1 (stereo not given) | 0.9 | 0.6 | -11.1 | 6.4 | 0.2 | -7.2 | x
O=C(CSc1nnc(-c2ccc(Br)cc2)o1)Nc1cccc2ccccc12 | 2.3 | x | 29.9* | -7.2 | -2.6 | -6.4 | -0.1
CCc1noc(C)c1C(=O)N1CCN(S(=O)(=O)c2ccc(Cl)cc2)CC1 | -0.2 | -13.6 | -4.7 | -1.8 | -0.4 | 3.4 | x
C=CCn1c(=NC(=O)c2cc(Cl)sc2Cl)sc2cc(S(N)(=O)=O)ccc21 | 0.1 | 2.4 | 25.4* | -8.2 | -1.7 | 2.9 | 3.5
Cc1cccc(N(C(=O)c2snc(C(N)=O)c2N)C(C(=O)NCC2CCCO2)c2ccc(N(C)C)cc2)c1C (stereo not given) | 0.2 | -3.5 | 1.5 | 3.5 | 0.0 | -0.4 | x
Cc1ccc(CN(C(=O)c2ccccc2[N+](=O)[O-])C2CCS(=O)(=O)C2)o1 (stereo not given) | -0.7 | x | -0.4 | -17.4 | -0.4 | 3.4 | x
O=C(C[N+]1(CC#Cc2ccccc2)CCOCC1)c1ccc(Cl)cc1 | -0.9 | -1.8 | 1.2 | 5.5 | -1.6 | 0.0 | x
COc1ccc(NC2CCCN(C(=O)c3ccc(C(C)=O)s3)C2)cc1 (stereo not given) | 0.8 | -5.0 | -1.2 | -1.0 | -0.4 | 0.1 | x
COc1ccc(/C=N/NC(=O)c2ccc(Cl)cc2)cc1Cn1cc(Cl)cn1 | -0.9 | -2.1 | 40.2* | -1.8 | -3.8 | -0.2 | 0.8
COC(=O)COc1ccc2c(-c3ccc(OC)cc3)cc(=O)oc2c1 | -1.5 | x | -18.1 | 0.1 | -1.4 | 2.5 | x
O=C(CCC(=O)Nc1ccccc1Cl)NNC(=O)COc1ccc([N+](=O)[O-])cc1 | -0.8 | x | 16.7* | 3.1 | -0.5 | 2.3 | -1.6
Cc1c(N=C2N=C(NC(=O)Nc3ccc(Cl)cc3)c3ccccc32)c(=O)n(-c2ccccc2)n1C | 2.1 | x | 38.0* | -10.1 | -0.4 | -3.5 | -30.1
Cc1csc(NC(=O)CSc2nc3sc(C)c(C)c3c(=O)[nH]2)n1 | 3.5 | -2.4 | -0.2 | 0.8 | -2.6 | -7.8 | x
COc1ccc(NC(=O)C2(c3ccc(NC(=O)c4ccc(C)cc4)cc3)CCCC2)cc1 | 2.0 | x | 23.4* | 11.2 | -0.4 | -5.6 | 0.2
Cc1ccc(COc2ccsc2C(=O)NNC(N)=S)cc1 | -5.2 | 1.3 | 28.5* | -4.0 | -0.8 | 2.2 | -0.3
CN1/C(=C/C=N/n2cnnc2)C(C)(C)c2ccccc21 | 0.3 | 6.0 | 20.1* | 13.3 | 0.7 | 5.2 | -0.2
CCOC(=O)c1sc(=S)n(C)c1NC(=O)c1ccccc1Cl | -0.6 | x | 0.0 | -15.0 | -0.1 | -4.0 | x
Cc1cc(C)nc(Nc2ccccc2F)n1 | 2.6 | -1.7 | -4.1 | -5.0 | -0.3 | 7.7 | x
COc1cc(OC)c(/C=N/NC(=O)c2ccc(NC(C)=O)cc2)cc1Br | 5.1 | -2.4 | 27.5* | 0.8 | -2.3 | -5.6 | -2.4
COC(=O)CN(c1ccc(OC)cc1)S(=O)(=O)c1ccc(OC)c(OC)c1 | -0.4 | 11.3 | -4.9 | 1.9 | 0.3 | -7.6 | x
SMILES | CDK5 inh | CAL PDZ FP-1 | dFosB act-1 | Rtt109 Vps75 | CAL PDZ FP-2 | Dyrk1A ADPGlo | dFosB act-2
CCCSc1nc2c(cnn2-c2ccccc2)c(=O)[nH]1 | -0.7 | x | -1.3 | 8.6 | -1.9 | 3.8 | x
CC1CCCCN1C(=O)COC(=O)c1ccc(N2CCCC2=O)cc1 (stereo not given) | -1.3 | x | 1.3 | -6.3 | 0.6 | -0.3 | x
CC(/C=C1\SC(=O)N(CC(=O)Nc2cccc(O)c2)C1=O)=C\c1ccccc1 | 0.7 | -1.3 | 24.2* | 3.5 | -0.6 | 3.9 | 2.7
Cc1ccc(OCCCCN(C)Cc2ccccc2)c(Br)c1 | 0.0 | 3.0 | 24.9* | -4.6 | -2.1 | 1.5 | -0.1
CN(C)c1nc(N)nc(CSc2nc3cc(Cl)ccc3o2)n1 | 2.8 | -0.1 | 28.5* | -6.0 | -3.1 | -5.7 | 5.9
CCSc1ccc(C(=O)Nc2ccc(Br)cn2)cc1[N+](=O)[O-] | -0.7 | 38.6* | 18.8* | -2.3 | 0.0 | 3.5 | -6.8
CCCSc1nc2c(cnn2-c2ccc(F)cc2)c(=O)[nH]1 | -0.2 | -8.5 | 47.9* | 3.1 | -1.2 | 8.2 | -6.6
CCOC(=O)/C=C/C(=O)Nc1ccc(Oc2ccccc2)cc1 | 0.9 | -3.6 | -5.4 | -3.1 | -2.4 | 3.0 | x
COc1ccc(-c2noc(CSc3nc(N)c(-c4ccccc4)c(=O)[nH]3)n2)cc1 | -0.2 | 0.9 | 61.6* | 2.0 | -3.9 | 4.8 | -1.2
NS(=O)(=O)c1ccc(CCNc2ccccc2[N+](=O)[O-])cc1 | 0.6 | -5.3 | -4.1 | 0.4 | 0.1 | 27.8 | x
CCNS(=O)(=O)c1ccc(CCC(=O)NCc2ccccc2)cc1 | -1.2 | 0.5 | -1.6 | 1.9 | -0.8 | -1.3 | x
CCOC(=O)N1CCN(C(=O)c2cc(COc3ccc(OC)cc3Cl)on2)CC1 | -3.0 | -2.5 | -11.8 | -1.5 | -1.5 | -2.8 | x
COc1ccc(-c2nn(C)c(=O)c3ccccc23)cc1NC(=O)Cn1nc(-c2ccccc2)c2ccccc2c1=O | 0.5 | -3.5 | 18.9* | -6.2 | -0.7 | 8.3 | -1.2
Nc1c(C(=O)Nc2ccccc2Cl)nnn1-c1ccc2c(c1)OCCO2 | 1.5 | -3.3 | 43.4* | 3.4 | 0.6 | -6.9 | 3.7
COc1ccc(-c2nc(N)ncc2-c2ccc(OC)c(OC)c2)c(O)c1 | 2.5 | 58.9* | -5.8 | -4.4 | x | 10.2 | x

Bioassay records: PubChem BioAssay, Broad Institute
